Measurements: article PMC2741613 (Journal of the American Chemical Society, 2009)
Like-named read-outs stand apart in the source and are kept apart here. Non-standard residues stand in square brackets, D forms with d. Residues, ends and D or L forms follow the SMILES beside them. F2Pmp = N[CH](Cc1ccc(C(F)(F)P(=O)(O)O)cc1)C(=O)O

What was measured:
TC-PTP = molecular target: T1, TC-PTP (Homo sapiens, UniProt P17706); test: TC-PTP-catalyzed pNPP hydrolysis inhibition; format: biochemical; settings: for fold enhancement relative to parent compound 5: IC50/affinity for TC-PTP versus compound 5; for IC50: pNPP 2 mM, pH 7.0, 25 °C
T1 sequence (P17706 1-415): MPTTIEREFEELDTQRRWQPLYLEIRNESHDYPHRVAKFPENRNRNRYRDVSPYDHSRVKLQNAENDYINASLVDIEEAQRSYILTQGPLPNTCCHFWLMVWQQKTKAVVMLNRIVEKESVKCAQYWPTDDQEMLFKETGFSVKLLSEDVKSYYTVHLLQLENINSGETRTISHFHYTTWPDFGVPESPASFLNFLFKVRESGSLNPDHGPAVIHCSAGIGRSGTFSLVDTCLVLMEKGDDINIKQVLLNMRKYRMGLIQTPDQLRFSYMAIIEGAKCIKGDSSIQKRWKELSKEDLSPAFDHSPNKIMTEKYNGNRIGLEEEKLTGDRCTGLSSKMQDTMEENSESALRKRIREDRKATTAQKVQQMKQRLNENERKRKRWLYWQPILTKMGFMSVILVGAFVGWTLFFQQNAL
Method in brief: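 IC50: enzyme added last (10 nM or 0.4 nM final) to 2 mM pNPP (Km) plus varied test compound, 30 min at room temperature, NaOH quench, A405. Reversibility: enzyme preincubated with test compound 30 min before pNPP. Mode/Ki: 0.4 nM enzyme, varied pNPP and inhibitor, kinetic fit.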

[1] = test system: tyrosine phosphorylation of EGFR in PTP1B−/− mouse embryo fibroblast cells; test: EGF-stimulated EGFR phosphorylation in cells; format: cell-based; settings: 200 nM
Method in brief: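 PTP1B−/− mouse embryo fibroblasts were given test compound for 2 hr, then EGF 2 ng/mL for 10 min. Lysis in HEPES pH 7.4 buffer with pervanadate, fluoride and protease inhibitors, cleared at 15,000 rpm for 10 min, protein by BCA. EGFR immunoprecipitated from 1 mg lysate (4 °C, 2 h; protein A/G 2 h). SDS-PAGE, anti-pTyr immunoblot, ECL detection.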

Row | Compound | fold enhancement relative to parent compound 5 (TC-PTP) | IC50 (TC-PTP; read-out: IC50 for the TC-PTP-catalyzed reaction) | IC50 (TC-PTP; read-out: IC50 for TC-PTP) | effect on EGFR phosphorylation [1]
1 | CCc1ccc(C(=O)NCCCCC(NC(=O)C(Cc2ccc(C(F)(F)P(=O)(O)O)cc2)NC(C)=O)C(N)=O)cc1 (stereo not shown) [Compound 6] | 12.5 fold | 0.16 ± 0.02 µM |  | 
2 | O=C(N[C@@H](Cc1ccc(C(F)(F)P(=O)(O)O)cc1)C(=O)O)OCC1c2ccccc2-c2ccccc21 [Fmoc-F2Pmp-OH, reference compound] |  |  | 20 µM | 
3 | CCc1ccc(C(=O)NCCCCC(NC(=O)C(Cc2ccc(C(F)(F)P(=O)(O)O)cc2)NC(=O)C(Cc2ccccc2)NC(C)=O)C(N)=O)cc1 (stereo not shown) [Compound 7] | 77 fold |  |  | 
4 | CCc1ccc(C(=O)NCCCCC(NC(=O)C(Cc2ccccc2)NC(=O)C(Cc2ccccc2)NC(=O)COC2CC(C)CCC2C(C)C)C(N)=O)cc1 (stereo not shown) [Compound 9] |  |  | > 1 µM | no effect
5 | CC(=O)NCCCCC(NC(=O)C(Cc1ccc(C(F)(F)P(=O)(O)O)cc1)NC(C)=O)C(N)=O (stereo not shown) [Compound 5] (Ac-[F2Pmp]-Lys(Ac)-NH2; configuration not given here) |  |  | 2 µM | 
